Experiment [1] concerns [125I]C-INSL7 binding sites, rat brain membranes. Briefly: [125I]C-INSL7 binding to rat brain membranes. Particulars: for inhibition of [125I]C-INSL7 binding: 1 to 1000 nM unlabeled peptide, ~0.3 nM [125I]C-INSL7, three independent experiments.
For experiment [2], the system named is cultured rat hypothalamic neurons. Briefly: Cytosolic Ca2+ measurement. Format: cell-based. The conditions noted are these: for mean amplitude of the first spike of [Ca2+]i oscillations, Ca2+-free / rapid and transitory increase in [Ca2+]i (single spike, no plateau), Ca2+-free: Ca2+-free HBSS with 2.5 mM EGTA; for mean amplitude of the first spike of [Ca2+]i oscillations, Ca2+-free: INSL7 n=5/76, C-INSL7 n=7; for rapid and transitory increase in [Ca2+]i (single spike, no plateau), Ca2+-free: INSL7 n=11/76, C-INSL7 n=15. The essentials: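 Cultured neonatal rat hypothalamic neurons (5 days, serum withdrawn 12 hr before) were loaded with 5 μM fura-2 AM for 45 min at room temperature and de-esterified 45 min. They were superfused with Ca2+-free HBSS containing 2.5 mM EGTA, and 100 nM peptide was applied. [Ca2+]i was derived from the 340/380 excitation ratio (emission 510 nm, 0.3 Hz). Responding cells were counted against cells tested.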

The test system is the same in experiment [3]. Put plainly: Membrane potential, optical imaging using DiSBAC4. In kind it is cell-based. The conditions noted are these: 100 nM, DiSBAC4(3); for mean amplitude of membrane depolarization / mean amplitude of membrane hyperpolarization: resting potential −53 ± 2.1 mV; for mean amplitude of membrane depolarization: C-INSL7 n=7/153, INSL7 n=4; for mean amplitude of membrane hyperpolarization: C-INSL7 n=15/153, INSL7 n=6. The essentials:
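Cultured neonatal rat hypothalamic neurons were loaded 30 min with DiSBAC4(3) in HBSS and superfused with 100 nM peptide. Fluorescence (excitation 480, emission 540 nm) was recorded at 10 points/min, background-subtracted. Calibration used 1 μM gramicidin in Na+-free solution with 17, 25 or 80 mM K+ (potentials by Nernst equation): a 1.092 fluorescence change equals 1 mV.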

The subject of experiment [4] is C-INSL7 antiserum (rabbit polyclonal). The conditions noted are these: ELISA; ref Phoenix Pharmaceuticals, Inc.; cited from earlier work. In general terms: An ELISA detects its analyte on a solid surface through an enzyme-linked reagent.
In experiment [5] the test system is cultured rat hypothalamic neurons. Briefly: Cytosolic Ca2+ measurement. In kind it is cell-based. Particulars: for neurons responding with fast calcium transient followed by oscillations / mean amplitude of the first spike, fast calcium transient followed by oscillations: INSL7 n=8/158, C-INSL7 n=11/276. In short, it runs like this: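 Hypothalamic neurons from 1–3-day-old rats were papain-dissociated and cultured 5 days in Neurobasal-A/10% FCS with 1 μM cytosine arabinoside, then serum-free for 12 hr. Cells were loaded with 5 μM fura-2 AM (45 min, room temperature, dark), de-esterified 45 min, then superfused with HBSS at 1 ml/min. Peptide was applied at 10–1000 nM. 340/380 ratio (emission 510 nm, 0.3 Hz) was converted to [Ca2+]i.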

The subject of experiment [6] is C-INSL7 antiserum (rabbit polyclonal). Briefly: Pre-absorption of C-INSL7 antiserum, immunohistochemistry of rat pons sections. The conditions noted are these: 1 μg/ml overnight.
Experiment [7] deals with GPCR135. The conditions noted are these: cells over-expressing GPCR135; ref Liu et al., 2003 a, b; cited from earlier work.
Another experiment has as its system GPCR145. The conditions noted are these: cells over-expressing GPCR145 (so in the source); ref Liu et al., 2003 a, b; cited from earlier work.
The test system of experiment [8] is GPCR135. Particulars: printed GPR135; ref Liu et al., 2003a, b; cited from earlier work.
Another experiment concerns GPCR142. The conditions noted are these: printed GPR142; ref Liu et al., 2003a, b; cited from earlier work.
The target in a further experiment is GPCR135 (Homo sapiens) (UniProt Q9NSD7). Put plainly: radioligand binding. Particulars: cited from earlier work.
For another experiment, the target named is GPCR142 (Homo sapiens) (UniProt Q8TDU9). Briefly: radioligand binding. Particulars: cited from earlier work.
Chain of UniProt Q8TDU9 (Q8TDU9 whole entry): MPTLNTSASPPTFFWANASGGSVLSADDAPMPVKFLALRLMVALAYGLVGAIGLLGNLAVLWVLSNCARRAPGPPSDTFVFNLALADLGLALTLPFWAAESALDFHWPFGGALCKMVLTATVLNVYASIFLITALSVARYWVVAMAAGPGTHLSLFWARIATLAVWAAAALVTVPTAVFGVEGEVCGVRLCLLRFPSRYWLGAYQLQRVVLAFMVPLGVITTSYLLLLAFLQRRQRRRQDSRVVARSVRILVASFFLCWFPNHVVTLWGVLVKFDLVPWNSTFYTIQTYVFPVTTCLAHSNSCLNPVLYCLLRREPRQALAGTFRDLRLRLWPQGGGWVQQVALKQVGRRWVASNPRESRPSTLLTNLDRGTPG

Chain of relaxin 3 (Q8WXF3 119-142): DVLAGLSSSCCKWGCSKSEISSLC
Chain of UniProt Q9NSD7 (Q9NSD7 whole entry): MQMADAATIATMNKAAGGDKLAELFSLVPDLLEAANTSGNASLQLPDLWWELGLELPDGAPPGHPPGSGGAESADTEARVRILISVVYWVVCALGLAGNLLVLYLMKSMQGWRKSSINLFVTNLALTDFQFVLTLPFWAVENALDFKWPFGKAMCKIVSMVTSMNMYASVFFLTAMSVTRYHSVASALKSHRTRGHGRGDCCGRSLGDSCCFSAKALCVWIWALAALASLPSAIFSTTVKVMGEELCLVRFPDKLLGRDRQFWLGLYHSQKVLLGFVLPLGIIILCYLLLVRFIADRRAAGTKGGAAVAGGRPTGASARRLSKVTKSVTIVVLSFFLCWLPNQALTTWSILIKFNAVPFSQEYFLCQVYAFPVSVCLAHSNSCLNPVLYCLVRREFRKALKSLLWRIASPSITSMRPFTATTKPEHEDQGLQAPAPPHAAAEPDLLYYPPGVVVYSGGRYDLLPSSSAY

On to “C-peptide of human preproinsulin-like peptide 7 [C-INSL7]”, for which the “inhibition of [125I]C-INSL7 binding” value in [1] is recorded as “in a dose-dependent manner”. Moreover, in [1] (homologous competition, ~0.3 nM [125I]C-INSL7, pH 7.4, room temperature, 1 hr, nonspecific: 1 μM C-INSL7, n=3), the Bmax was 45.4 ± 20.5 fmol/mg protein. Also, the affinity in [1] (homologous competition, ~0.3 nM [125I]C-INSL7, ~0.5 mg membranes, pH 7.4, room temperature, 1 hr, nonspecific: 1 μM C-INSL7, n=3), expressed as Kd, was 17.7 ± 8.2 nM. Further, the “concentration of maximum inhibition of [125I]C-INSL7 binding” value in [1] (unlabeled peptide 1 to 1000 nM) came out at 500 nM. In [2] (100 nM), the “mean amplitude of the first spike of [Ca2+]i oscillations, Ca2+-free” value is given as 497 ± 3.6 nM; the “rapid and transitory increase in [Ca2+]i (single spike, no plateau), Ca2+-free” value was 231 ± 2.6 nM. Also, the “cells responding with calcium oscillations, Ca2+-free” value in experiment [2] (100 nM, Ca2+-free saline, 7 cells) is given as 5%. Besides, the “cells responding with single Ca2+ spike, Ca2+-free” value in [2] (100 nM, Ca2+-free saline, 15 cells) worked out at 11%. For the same substance, in experiment [3], the “fraction of neurons depolarized (n responding/tested)” value is given as 7/153, the “fraction of neurons hyperpolarized (n responding/tested)” value is on record as 15/153, the “mean amplitude of membrane depolarization” value is given as 11 ± 1.6 mV and the “mean amplitude of membrane hyperpolarization” value is reported as 7 ± 1.3 mV. The “cross-reactivity with C-INSL7 antiserum” value in experiment [4] is listed as 100%. Besides, in [5] (10 nM, HBSS, fura-2, n = 6), the “amplitude of the first spike of [Ca2+]i oscillations” value is reported as 137 ± 2.6 nM and the “stable (sustained) [Ca2+]i elevation” value amounted to 118 ± 2.4 nM. Moreover, the “neurons responding with fast and sustained increase in [Ca2+]i” value in experiment [5] (100 nM, HBSS, 36 of 276) is 13%. Also, in experiment [5] (100 nM, HBSS), the “neurons responding with fast calcium transient followed by oscillations” value turned out to be 4%. For the same substance, in experiment [5] (100 nM, HBSS, fura-2), the “mean amplitude of the first spike, fast calcium transient followed by oscillations” value is 763 ± 4.2 nM. Also, in [5] (100 nM, HBSS, fura-2, n=36/276), the “mean amplitude of fast and sustained increase in [Ca2+]i” value was determined as 405 ± 3.1 nM. In addition, the “amplitude of the first spike of [Ca2+]i oscillations” value in experiment [5] (1,000 nM, HBSS, fura-2, n = 7) was found to be 1051 ± 9.8 nM. The “mean amplitude of fast and sustained increase in [Ca2+]i” value in experiment [5] (1,000 nM, HBSS, fura-2, n = 8) was 731 ± 4.7 nM. For the same substance, in experiment [5] (10, 100 and 1000 nM, HBSS), the “concentration dependence of calcium oscillations” value is “also in a concentration-dependent manner”; the “concentration dependence of fast and sustained increase in [Ca2+]i” value is recorded as “in a concentration-dependent manner”. The “Δ[Ca2+]i, fast and sustained rise, after ryanodine pretreatment” value in [5] (C-INSL7 100 nM, ryanodine 5 μM, 15 min pretreatment, n = 7) worked out at 391 ± 3.6 nM. Besides, in experiment [6], the “immunoreactivity after pre-absorption of C-INSL7 antiserum with peptide” value is given as “immunoreactivity was not detected”.
On to “Recombinant human relaxin 3: Recombinant human relaxin 3”, for which the GTPγS binding result with GPCR135 [7] and with GPCR145 was “potently stimulated” each time. The cAMP formation result in the experiment on GPCR135 [7] and with GPCR145 was “inhibited” in each case.
Regarding “insulin-like peptide 7 [INSL7, reference compound]”, the binding affinity result in the experiment on GPCR135 [8] was “high affinity”. The “inhibition of [125I]C-INSL7 binding” value in [1] is “did not inhibit”. Further, in experiment [2] (100 nM), the “mean amplitude of the first spike of [Ca2+]i oscillations, Ca2+-free” value turned out to be 583 ± 7.4 nM; the “rapid and transitory increase in [Ca2+]i (single spike, no plateau), Ca2+-free” value turned out to be 307 ± 4.2 nM. In addition, the “fraction of neurons with [Ca2+]i oscillations, Ca2+-free (n responding/tested)” value in experiment [2] (100 nM, Ca2+-free medium) was 5/76. In experiment [2] (type 1 response, Ca2+-free vs normal solution), the “effect of Ca2+-free solution on calcium spike” value is on record as “not significantly altered in a Ca^2+-free solution”. Further, in experiment [3], the “mean amplitude of membrane depolarization” value was determined as 9 ± 2.6 mV and the “mean amplitude of membrane hyperpolarization” value was found to be 5 ± 1.8 mV. Also, in the experiment on GPCR142, the binding affinity result is reported as “high affinity”. Further, the “neurons responding with fast calcium transient followed by oscillations” value in experiment [5] (100 nM, HBSS) is recorded as 5%. In addition, in experiment [5] (100 nM, HBSS, fura-2), the “mean amplitude of the first spike, fast calcium transient followed by oscillations” value was 1268 ± 39 nM. The “mean increase of [Ca2+]i, fast, transitory” value in experiment [5] (100 nM, HBSS, fura-2, n=27/158) worked out at 817 ± 6.3 nM. Also, the “neurons responding with fast, transitory increase of [Ca2+]i” value in [5] (100 nM, HBSS, n=27/158) stood at 17%.
As for relaxin 3 (from UniProt Q8WXF3), the results for the Kd with GPCR135 (Homo sapiens) and with GPCR142 (Homo sapiens) were 0.31 nM and 1.9 nM, respectively.
Regarding ryanodine [reference compound], the “effect of ryanodine pretreatment on C-INSL7-induced [Ca2+]i oscillations” value in [5] (ryanodine 5 μM, 15 min, C-INSL7 100 nM) was “abolishing the [Ca^2+]i oscillations”.

The values above are taken from paper PMC2775513 (Neuroscience, 2009).
